From PubChem
The list is not random: actives were taken first. Their share in the collection is about 5%.
CSC inhib = cancer stem cell viability inhibitors, primary screen, luminescence; cancer stem cell-like cells viability; inhibition, % at 7.5 µM; 300,000 compounds, 1.1% hits; AID 2717, 2010; in the data active = inhibition above about 75%; inconclusive = no clear call, values can overlap the other calls; tested in HMLE shEcad cells
Beta apoptosis = inhibitors of cytokine-induced beta cell apoptosis, primary screen, luminescence. INS-1E cytokine-induced death, ATP luminescence, 48 h; percent of positive-control rescue, neutral wells zero. protection from apoptosis, % (test concentration not listed). 300,000 compounds, 0.8% hits;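 active = Every replicate reaches about 75%, or at least half do and their mean reaches it too, limit read from the data; inconclusive = At least half of replicates reach the limit but their mean does not; inactive = Under half of replicates reach the limit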;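 note: higher means more ATP so stronger rescue from cytokine killing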
Mdm2-MdmX inh = inhibitors of human Mdm2-MdmX association, primary screen, cell-based, luminescence, split luciferase, SaOS-2, uHTS. Protein Mdm4 (Homo sapiens) + E3 ubiquitin-protein ligase Mdm2 (Homo sapiens), …. SaOS-2 split-luciferase Mdm2/MdmX complementation. inhibition, % at 8 µM. 330,000 compounds, 3% hits. AID 485346, 2010;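 active = inhibition of at least 50% at 8 µM in the primary screen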
Target sequence (O15151 whole entry, looked up): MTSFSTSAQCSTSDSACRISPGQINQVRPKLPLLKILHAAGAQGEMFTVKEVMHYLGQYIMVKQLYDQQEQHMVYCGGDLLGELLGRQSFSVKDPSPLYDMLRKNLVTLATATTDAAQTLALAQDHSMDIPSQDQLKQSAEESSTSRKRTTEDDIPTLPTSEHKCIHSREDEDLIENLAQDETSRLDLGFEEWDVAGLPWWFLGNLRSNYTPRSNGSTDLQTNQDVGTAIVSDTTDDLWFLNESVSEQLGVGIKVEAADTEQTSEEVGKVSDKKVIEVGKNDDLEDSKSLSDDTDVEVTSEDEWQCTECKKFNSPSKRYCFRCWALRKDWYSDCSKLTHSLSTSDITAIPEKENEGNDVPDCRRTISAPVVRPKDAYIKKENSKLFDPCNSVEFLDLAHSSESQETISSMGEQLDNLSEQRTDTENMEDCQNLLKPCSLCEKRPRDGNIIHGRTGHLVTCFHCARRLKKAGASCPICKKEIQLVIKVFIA
Target sequence (Q00987 whole entry, looked up): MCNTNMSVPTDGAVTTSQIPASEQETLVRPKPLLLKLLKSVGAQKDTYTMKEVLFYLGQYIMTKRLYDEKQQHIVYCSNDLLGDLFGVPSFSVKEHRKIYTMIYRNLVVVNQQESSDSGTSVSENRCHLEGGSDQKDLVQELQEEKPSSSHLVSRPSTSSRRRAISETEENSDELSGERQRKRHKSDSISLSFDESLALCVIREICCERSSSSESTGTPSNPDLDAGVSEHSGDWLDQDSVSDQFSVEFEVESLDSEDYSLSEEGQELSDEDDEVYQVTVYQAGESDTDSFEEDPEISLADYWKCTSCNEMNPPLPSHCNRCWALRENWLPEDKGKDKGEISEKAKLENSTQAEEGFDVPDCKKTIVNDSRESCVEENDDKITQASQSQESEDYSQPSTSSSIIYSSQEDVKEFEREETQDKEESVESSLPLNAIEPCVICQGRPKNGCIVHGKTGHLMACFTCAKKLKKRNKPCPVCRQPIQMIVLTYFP
T cruzi inh = inhibitors of intracellular T. cruzi growth, primary screen, luminescence, NIH3T3 host cells | AID 1885, 2009 | T. cruzi beta-gal in NIH3T3, 90 h | 300,000 compounds, 1.4% hits | inhibition, % (no concentration beside the values);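 active = mean inhibition across valid replicates above about 55%, limit read from the data; inconclusive = mean below that limit but half or more replicates reach it; inactive = mean below it, under half of replicates reach it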;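 note: signal also drops with host cell toxicity which is not excluded here; higher percent means less beta-gal luminescence so fewer parasites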
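Assay system: NIH/3T3 fibroblasts plus reporter T. cruzi. Amount: NIH/3T3 cells, 5,000 per well. Buffer or medium: DMEM, 2% fetal bovine serum. Doses: compound pinned at 50 nL/well, DMSO. Schedule: ≥90 h infection period, 3 h prior cell attachment. Signal: luminescent β-galactosidase signal after 60 min lysis. Read-out: parasite load inhibition, %.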
UPR CHOP act = activators of apoptotic CHOP UPR arm, primary screen, cell-based, CHO-CHOP luciferase reporter, luminescence, uHTS; UPR activation; percent of tunicamycin response over DMSO baseline; activation, % at 10 µM; 330,000 compounds, 0.34% hits;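 active = at 10 µM dose, activation of 40% or more, normalized to positive control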
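measured by = luciferase luminescence | assay system = CHO-CHOP cells, stable luciferase reporter of PERK-eIF2a-CHOP signalling | amount = 500 reporter cells seeded per well | timing = 6 h compound exposure at 37 °C after overnight seeding | controls = positive tunicamycin 10 µg/mL, negative DMSO alone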
XBP1 UPR activ = activators of adaptive XBP1 UPR arm, primary screen, cell-based, CHO-XBP1 luciferase reporter, luminescence, uHTS | IRE1-XBP1 UPR activation; percent of tunicamycin response, DMSO as zero | activation, % at 20 µM | 330,000 compounds, 0.33% hits | AID 463104, 2010;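 active = versus positive control, 20 µM dose yields 30% or more activation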
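Test system: CHO-XBP1 luciferase reporter cells | Buffer or medium: Serum-containing F12 medium, 10% FBS | Schedule: 6 h compound exposure at 37 °C, 5% CO2 | Detection: Steady-Glo luciferase glow luminescence, 10 min after reagent addition | Read-out basis: Activation, % of tunicamycin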
UPR CHOP confirm = activators of apoptotic CHOP UPR arm, confirmation, cell-based, CHO-CHOP luciferase reporter, single concentration; 1,000 compounds, 64% hits; CHO-CHOP cells, CHOP-luciferase reporter luminescence; percent of tunicamycin response, DMSO as zero; activation, % at 10 µM; shares compounds with UPR CHOP act; AID 463112, 2010; in the data active = activation above about 33%
XBP1 UPR conf = IRE1-XBP1 UPR arm activators, confirmation, cell-based, CHO-XBP1 luciferase reporter, luminescence, single concentration. shares compounds with XBP1 UPR activ. 1,000 compounds, 63% hits. activation, % at 20 µM;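 active = reporter signal at least 30% of the positive control's activation in two or more of four replicate wells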
Numbers stand for hits; 0 = inactive; ? = inconclusive; - = no result given; ! = a repeat was not active.

SMILES | CSC inhib | Beta apoptosis | Mdm2-MdmX inh | T cruzi inh | UPR CHOP act | XBP1 UPR activ | UPR CHOP confirm | others
CCN(CC)c1ccc(/C=C/[N+](=O)[O-])cc1 | 0 | 0 | 0 | 0 | 0 | 111.9 | - | XBP1 UPR conf=76.0
CCC1=Nc2cc(C(=O)N3CCC4(CC3)OCCO4)ccc2Sc2ccc(Br)cc21 | 0 | 0 | 0 | 0 | 0 | 0 | -
C[C@]12CCC3C(CC[C@@H]4C[C@H](O)CC[C@]34C)C1CCC2=O (some centres undefined) | 0 | 0 | 0 | - | 0 | 0 | -
COc1ccc(CN2C(=O)NC(=O)/C(=C\c3ccco3)C2=O)cc1 | 0 | 0 | 0 | 0 | 0 | 0 | -
COc1ccccc1CCNCc1cccc(C(F)(F)F)c1 | 0 | 0 | 0 | 0 | 0 | 0 | -
COc1ccccc1-n1c(O)c(/C=N/NC(=S)Nc2ccccc2)c(=O)[nH]c1=S | 0 | 0 | 0 | 0 | 0 | 0 | -
COC(=O)C1=C(c2ccc(-c3ccccc3)c(F)c2)C[C@@H]2CC[C@H]1N2C(=O)NCCCOC(C)C | 0 | 0 | 0 | - | 0 | 0 | -
CCOC(=O)c1c(-n2c(C)cc(C=C3C(=O)NC(=S)NC3=O)c2C)sc2c1CCCC2 | 0 | 0 | 0 | 0 | 185.1 | 0 | 0
CC(C)NP(=O)(NC(C)C)OP(=O)(NC(C)C)NC(C)C | 0 | 0 | 0 | - | 0 | 0 | -
O=c1[nH]c(=S)n(C2CC2)c(O)c1C=Nc1cccc(C(F)(F)F)c1 | 0 | 0 | 0 | 0 | 46.1 | 0 | 35.5
COC(=O)C1=C(c2ccccc2OCc2ccccc2)C[C@@H]2CC[C@H]1N2C(=O)NCc1ccc([N+](=O)[O-])cc1 | 0 | 0 | 0 | - | 0 | 0 | -
Cc1cc(C)c2c(ccc3cccc[n+]32)c1 | 0 | 82.1 | 0 | 0 | 0 | 0 | -
Cc1c(C)c2ccc(OCC(=O)N3C[C@H]4C[C@@H](C3)c3cccc(=O)n3C4)cc2oc1=O | 0 | 0 | 0 | 0 | 0 | 0 | -
CCCCCCC(=O)N/N=C/c1c(O)n(C2CC2)c(=S)[nH]c1=O | 0 | 0 | 0 | 0 | 0 | 0 | -
COc1ccc(CNCCc2ccc3c(c2)OCO3)cc1Br | 0 | 0 | 0 | 0 | 0 | 0 | -
CCn1c(O)c(N=Nc2cccc(S(=O)(=O)N3CCOCC3)c2)c(=O)n(CC)c1=S | 0 | 0 | 0 | 0 | 41.4 | 0 | 0
CCN(CC)c1ccc(N=Cc2c(O)n(Cc3ccccc3)c(=O)[nH]c2=O)cc1 | 0 | 0 | 0 | 0 | 0 | 31.2 | - | XBP1 UPR conf=35.1!
Cc1cccc(CN2CCCC(C(=O)c3ccc4c(c3)OCO4)C2)n1 (centres undefined) | 0 | 0 | 0 | 0 | 0 | 0 | -
Cc1cc(C)cc(N2C(=O)NC(=O)/C(=C\c3cccn3-c3ccccc3)C2=O)c1 | ? | 0 | 0 | 0 | 188.6 | 0 | 332.9
COc1ccc(N2C(=O)/C(=C/c3cccs3)C(=O)NC2=S)cc1 | 0 | 0 | 0 | 0 | 462.0 | 0 | 157.3
COC1CC(OC2CCC3(C)C(CCC4C3CCC3(C)C(C5=CC(=O)OC5)C(OC(C)=O)CC43O)C2)OC(C)C1OC1OC(COC2OC(CO)C(O)C(O)C2O)C(O)C(O)C1O (centres undefined) | 78.8 | - | - | 0 | - | - | -
C=C(CO)CC1CC(O)[C@]2(C)OC3CC4OC5C[C@]6(C)O[C@]7(C)CCC8OC9C[C@]%10(C)OC%11C(C)=CC(=O)OC%11CC%10OC9C[C@@H](C)C8OC7CC6O[C@]5(C)C/C=C\C4OC3CC2O1 (some centres undefined) | 0 | 0 | 0 | 0 | 0 | 0 | -
COC(=O)C1=C(c2ccc(OC(F)(F)F)cc2)C[C@@H]2CC[C@H]1N2C(=O)NCc1cc(C)oc1C(F)(F)F | 0 | 0 | 0 | - | 0 | 0 | -
Cc1ccc(-n2c(O)c(/C=N/c3ncc(Br)cc3Br)c(=O)[nH]c2=O)cc1 | 0 | 0 | 0 | 0 | 0 | 31.0 | - | XBP1 UPR conf=51.5
COC(=O)c1nc(-c2ccc3c(n2)C(=O)C(N)=C(OC)C3=O)c(N)c(-c2ccc(OC)c(OC)c2O)c1C | 112.8 | 110.9 | 0 | 0 | 0 | 0 | -
SMILES | CSC inhib | Beta apoptosis | Mdm2-MdmX inh | T cruzi inh | UPR CHOP act | XBP1 UPR activ | UPR CHOP confirm | others
Nc1c(C(=O)NCCCc2ccccc2)c2nc3ccccc3nc2n1Cc1cccs1 | 0 | 0 | 0 | 57.8 | 0 | 0 | -
Cc1cccc(NC(=O)COC(=O)c2cc(C)n(C3CC3)c2C)c1 | - | 0 | 0 | - | 0 | 0 | -
CCCCn1c(NC(=O)c2ccco2)c(C(=O)OCC)c2nc3ccccc3nc21 | 0 | 0 | 0 | 0 | 47.0 | 40.4 | 0 | XBP1 UPR conf=0
CCn1cc(CN2CCCC(C(=O)c3cccc(OC)c3)C2)c(C)n1 (centres undefined) | 0 | 0 | 0 | 58.4 | 0 | 0 | -
CCCCCn1c(=O)c(C(=O)Nc2ncccc2C)c(O)c2ccccc21 | 0 | 88.5 | 0 | 0 | 46.1 | 35.7 | 0
COc1cccc(N2C(=O)/C(=C/c3ccc(C)o3)C(=O)NC2=S)c1 | 0 | 0 | 0 | 0 | 262.1 | 0 | 0
O=c1[nH]c(=O)n(C2CCCCCC2)c(O)c1C=NC1CCN(Cc2ccccc2)CC1 | 0 | 0 | 0 | 65.0 | 0 | 0 | -
CC1C2Cc3ccc(O)cc3[C@]1(C)CCN2CCc1ccccc1 (some centres undefined) | - | - | 0 | - | 0 | 0 | -
Cc1nn(Cc2ccc(Cl)cc2Cl)c(Cl)c1C(=O)O | 0 | 0 | 0 | 0 | 0 | 0 | -
COc1cc(/C=C/[N+](=O)[O-])ccc1O | 0 | 0 | 0 | 0 | 188.8 | 0 | 53.6
CC(=O)O[C@H]1CC[C@@]2(C)[C@H](C1)C(=O)C[C@H]1[C@@H]3CC[C@@H]4[C@@H](CN5C[C@@H](C)CC[C@H]5[C@@]4(C)O)[C@@H]3C[C@@H]12 | 0 | 0 | 0 | 0 | 0 | 0 | -
CC(C)N1C(=O)/C(=C/C=C/c2ccco2)C(=O)N(Cc2ccco2)C1=O | 0 | 0 | 0 | 0 | 45.1 | 0 | 156.4
O=C1CN=C(c2ccccc2Cl)c2cc(Br)ccc2N1 | 0 | - | 0 | 0 | 0 | 0 | -
Cc1cccc(-n2c(O)c(C=Nc3ccc(Br)cn3)c(=O)[nH]c2=O)c1 | 0 | - | 0 | 0 | 0 | 0 | -
CCOC(=O)c1c(NC(=O)C(c2ccccc2)c2ccccc2)sc2c1C1CCN2CC1 | 81.5 | 0 | 0 | 54.8 | 0 | 0 | -
COc1ccc(N2C(=O)/C(=C/C=C/c3ccccc3[N+](=O)[O-])C(=O)NC2=S)cc1 | - | - | 0 | 0 | 355.5 | 0 | 90.2
COC(=O)C1=C(c2ccc(S(C)(=O)=O)cc2)C[C@@H]2CC[C@H]1N2C(=O)NC(C)C | 0 | 0 | 0 | 0 | 0 | 0 | -
O=c1nc(/C=C/c2ccc(Cl)cc2Cl)cc(C(F)(F)F)[nH]1 | 107.7 | 0 | 0 | 0 | 0 | 0 | -
COC(=O)C1=C(c2c(C)noc2C)C[C@@H]2CC[C@H]1N2C(=O)NCCNC(C)=O | 0 | 0 | 0 | - | 0 | 0 | -
